As usually defined, the pEC50 is the EC50 on a negative log10 scale, so that one unit is a factor of ten. A low value points to a large EC50. The term logD denotes lipophilicity at a set pH, counting ionised and neutral species. What is called pKi is −log10 of the Ki, conventionally taken in molar units. A high value points to a low Ki.

The nature of series [1]: (§1) Cytotoxicity against human MIAPaCa2 cells harboring K-Ras mutant oncogene after 48 hrs by fluorescence assay. The class given is functional, cell-based. The note with it: MIA PaCa-2, 48 h. In outline: (§2)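 Cells from ATCC, kept at 37°C in 5% CO2 to about 80% confluence, trypsinized and plated at 1×10^4 cells/well in medium with 5% FBS. Treated with PCAIs 0–20 μM for 48 h. Viability by resazurin (0.02% in Dulbecco PBS, 20 μL added), fluorescence read after 2 h at ex 560/em 590 nm. EC50 by nonlinear regression of concentration-response.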

Series [2] is described as follows: (§3) Cytotoxicity against human BxPC3 cells after 48 hrs by fluorescence assay. The class given is functional, cell-based. The settings on record: BXPC-3, 48 h. In outline: as §2
The test system of series [3] is MIA PaCa-2. The series is described as follows: Cytotoxicity against human MIAPaCa2 cells harboring K-Ras mutant oncogene at 20 uM after 24 to 72 hrs by fluorescence assay. The class given is functional, cell-based. In outline:
(§4)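 Same viability method: cells plated at 1×10^4 cells/well in 5% FBS medium, exposed to 20 μM PCAI for 24, 48 and 72 h. Resazurin (0.02% in Dulbecco PBS) added, fluorescence ex 560/em 590 nm read 2 h later.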

For series [4], the system named is BXPC-3. Kind of series: Cytotoxicity against human BxPC3 cells at 20 uM after 24 to 72 hrs by fluorescence assay. It counts as functional, cell-based. In outline: as §4
The nature of series [5]: Lipophilicity, log D of the compound. It counts as physicochemical. The note with it: octanol/water.
In series [6] the test system is MIA PaCa-2. The description is as §1. The class given is functional, cell-based. In outline:
as §2

Series [7] deals with BXPC-3. The series is described as §3. It counts as functional, cell-based. In outline: as §2
Series [8] is described as follows: (§5) Inhibition of PMPMEase (unknown origin) using RD-PNB as substrate incubated for 15 mins prior to substrate addition measured after 2 hrs by RP-HPLC analysis. Also on record: species or system Homo sapiens. In outline:
(§6)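 Enzyme (1 μg) preincubated 15 min with inhibitor (1–1000 μM, dissolved in water), then RD-PNB (1 mM, in DMSO) added. Incubated 2 h at 37°C in 100 mM Tris-HCl pH 7.4, stopped with methanol, centrifuged. Supernatant analysed by RP-HPLC with UV detection at 260 nm. IC50 by nonlinear regression; Ki derived from previously reported RD-PNB kinetics.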

The species named for a further series is Homo sapiens. The description is as §5. In outline:
as §6

The subject of series [9] is MIA PaCa-2. The series is described as follows: Induction of apoptosis in human MIAPaCa2 cells harboring K-Ras mutant oncogene at 0.5 to 2 uM after 48 hrs by acridine orange/ethidium bromide staining-based fluorescence microscopy. The class given is functional, cell-based. In outline:
(§7)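 5×10^4 MIA PaCa-2 cells cultured in chamber slide wells and treated 48 h at 0.5, 1 and 2 μM in 5% FBS. Stained with acridine orange/ethidium bromide (10 μg/mL). Imaged by fluorescence microscopy (x40 objective, 480/30 nm excitation). Green intact nuclei scored as viable; bright green fragmented nuclei as early apoptotic; orange-red condensed nuclei as apoptotic.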

For series [10], the system named is MIA PaCa-2. Kind of series: Induction of apoptosis in human MIAPaCa2 cells harboring K-Ras mutant oncogene assessed as early apoptotic cells at 2 uM after 48 hrs by acridine orange/ethidium bromide staining-based fluorescence microscopy. The class given is functional, cell-based. In outline:
as §7

In series [11] the test system is MIA PaCa-2. The series is described as follows: Induction of apoptosis in human MIAPaCa2 cells harboring K-Ras mutant oncogene assessed as viable cells at 1 uM after 48 hrs by acridine orange/ethidium bromide staining-based fluorescence microscopy. It counts as functional, cell-based. In outline:
as §7

The structures appear in SMILES notation. pEC50, pKi: −log10 of the molar value. Calls of active or inactive are those of the source. The calls are words filed in the database; no cut-off is given here. A value given as a limit tells only on which side of the number the result lay.

Turning to `CC(C)=CCC/C(C)=C/CC/C(C)=C/CSc1ccccc1C(N)=O`, the pEC50 in series [1] and in series [2] was less than 4.70 in each case. Moreover, the result with MIA PaCa-2 [3] and in the series with BXPC-3 [4] was inactive. In series [5], this molecule registered a logD of 6.03.
As for `CC(C)=CCC/C(C)=C/CC/C(C)=C/CSC[C@H](NC(=O)CCCCCN1CCCC1)C(=O)NC1CCCC1`, the negative logarithm of the EC50 (pEC50) was 5.49 in [1] and 5.17 in series [2]. The Activity result in the series on MIA PaCa-2 [6], in the series on BXPC-3 [7] and in the series listed under Homo sapiens was “Dose-dependent effect” in each case. This molecule also showed a pKi in series [8] of 5.43. Besides, the logD in series [5] was determined as 4.04.
With `CC(C)=CCC/C(C)=C/CC/C(C)=C/CSC[C@H](NC(=O)CCCCCN1CCN(C)CC1)C(=O)NC1CCCCC1`, the pEC50 is 5.23 in series [1] and 4.92 in series [2]. Further, the Activity result with MIA PaCa-2 [6], with BXPC-3 [7] and in the series filed under Homo sapiens was “Dose-dependent effect” each time. In [8], the pKi was 4.77. Further, the logD in series [5] worked out at 4.99.
Regarding `CC(C)=CCC/C(C)=C/CC/C(C)=C/CSC[C@H](NC(=O)CCCCCN1CCCC1)C(=O)N1CCCCC1`, the results for the pEC50 in [1] and in [2] were 4.91 and 5.06, respectively. Also, the Activity result in the series with MIA PaCa-2 [6], in the series on BXPC-3 [7] and in the series listed under Homo sapiens was “Dose-dependent effect” in each case. Further, the pKi in series [8] is 4.96. This molecule also showed a logD in [5] of 3.76.
As to `CC(C)=CCC/C(C)=C/CC/C(C)=C/CSC[C@H](NC(=O)CCCCCN1CCN(C)CC1)C(=O)N1CCCCC1`, the pEC50 in [1] is 4.84; in series [2], 5.06. The Activity entry in the series with MIA PaCa-2 [6], in the series with BXPC-3 [7] and in the series listed under Homo sapiens was “Dose-dependent effect” in each case. The same molecule had a pKi in series [8] of 4.89. The molecule also had a logD in series [5] of 4.27.
Consider `CC(C)=CCC/C(C)=C/CC/C(C)=C/CSc1ccccc1C(=O)O` [SALIRASIB], for which the pEC50 in series [1] and in series [2] was less than 4.70 in each case. In addition, the outcome in the series on MIA PaCa-2 [3] and in the series on BXPC-3 [4] was inactive. In series [5], this molecule displayed a logD of 3.43.
On to `CC(C)=CCC/C(C)=C/CC/C(C)=C/CSC[C@H](NC(=O)CCCCCN1CCN(C)CC1)C(=O)NC1CCCCCC1`, for which the pEC50 was 5.57 in series [1] and 5.21 in series [2]. Moreover, the Activity result in the series on MIA PaCa-2 [6], in the series on BXPC-3 [7] and in the series listed under Homo sapiens was “Dose-dependent effect” each time. This molecule had a pKi in [8] of 4.75. This molecule displayed a logD in series [5] of 5.44.
Take `CC(C)=CCC/C(C)=C/CC/C(C)=C/CSC[C@H](NC(=O)CCCCCN1CCN(C)CC1)C(=O)NC1CCCC1`: the results for the pEC50 in [1] and in [2] were 4.96 and less than 4.70, respectively. Moreover, the Activity result with MIA PaCa-2 [6], in the series with BXPC-3 [7] and in the series filed under Homo sapiens was “Dose-dependent effect” each time. Further, in series [8], the pKi is 5.00. Further, in [5], the logD turned out to be 4.55.
On to `CC(C)=CCC/C(C)=C/CC/C(C)=C/CSC[C@H](NC(=O)CCCCCN1CCN(C)CC1)C(=O)NC1CC1`, for which the pEC50 in series [1] is 4.98; in [2], 5.20. In addition, the Activity entry with MIA PaCa-2 [6], in the series with BXPC-3 [7] and in the series filed under Homo sapiens was “Dose-dependent effect” each time. Besides, the pKi in [8] is 4.86. For the same molecule, in series [5], the logD is 3.66.
Regarding `CC(C)=CCC/C(C)=C/CC/C(C)=C/CSC[C@H](NC(=O)CCCCCN1CCN(C)CC1)C(=O)NC1CCCCCCC1`, the pEC50 in [1] is 5.60; in series [2] it was 5.12. Besides, the Activity result with MIA PaCa-2 [6], with BXPC-3 [7] and in the series filed under Homo sapiens was “Dose-dependent effect” throughout. Also, the result in the series on MIA PaCa-2 [9] and in the series on MIA PaCa-2 [10] was Active. For the same molecule, the pKi in series [8] is 4.82. For the same molecule, the result in the series on MIA PaCa-2 [11] was inactive. The logD in series [5] came to 5.88.
In the case of `CC(C)=CCC/C(C)=C/CC/C(C)=C/CSC[C@H](NC(=O)CCCCCN1CCCC1)C(=O)NC1CCCCC1`, the values for the pEC50 in series [1] and in [2] were 5.25 and 4.90, respectively. The Activity result with MIA PaCa-2 [6], with BXPC-3 [7] and in the series listed under Homo sapiens was “Dose-dependent effect” in each case. Also, the pKi in series [8] was 4.95. Besides, in [5], the logD was determined as 4.48.
On to `CC(C)=CCC/C(C)=C/CC/C(C)=C/CSC[C@H](NC(=O)CCCCCN1CCN(C)CC1)C(=O)N1CCCC1`, for which the values for the pEC50 in [1] and in series [2] were 5.22 and 5.49, respectively. For the same molecule, the Activity entry with MIA PaCa-2 [6], in the series on BXPC-3 [7] and in the series filed under Homo sapiens was “Dose-dependent effect” each time. This molecule also gave a pKi in series [8] of 4.70. Moreover, the logD in series [5] was found to be 3.82.
Regarding `CC(C)=CCC/C(C)=C/CC/C(C)=C/CSC[C@H](NC(=O)CCCCCN1CCCC1)C(=O)N1CCCC1`, the pEC50 in [1] was 4.97; in series [2] it was 5.19. In addition, the Activity entry in the series on MIA PaCa-2 [6], in the series on BXPC-3 [7] and in the series listed under Homo sapiens was “Dose-dependent effect” each time. Further, in series [8], the pKi is 5.01. The molecule also gave a logD in series [5] of 3.31.
`CC(C)=CCC/C(C)=C/CC/C(C)=C/CSC[C@H](NC(=O)CCCCCN1CCCC1)C(=O)NC1CC1`: the pEC50 in [1] and in series [2] was less than 4.70 in each case. Also, the Activity result with MIA PaCa-2 [6], with BXPC-3 [7] and in the series listed under Homo sapiens was “Dose-dependent effect” each time. This molecule also showed a pKi in [8] of 4.76. The molecule further yielded a logD in [5] of 3.15.
For the molecule `CC(C)=CCC/C(C)=C/CC/C(C)=C/CSC[C@H](NC(=O)CCCCCN1CCCC1)C(=O)NC1CCCCCCC1`, the pEC50 in series [1] is 5.72; in series [2], 5.40. Moreover, the Activity entry with MIA PaCa-2 [6], in the series with BXPC-3 [7] and in the series filed under Homo sapiens was “Dose-dependent effect” throughout. In [8], this molecule showed a pKi of 4.92. For the same molecule, the logD in series [5] was 5.37.
For `CC(C)=CCC/C(C)=C/CC/C(C)=C/CSC[C@H](NC(=O)CCCCCN1CCCC1)C(=O)NC1CCCCCC1`, the pEC50 was 5.17 in series [1] and 5.24 in series [2]. Moreover, the Activity entry in the series with MIA PaCa-2 [6], with BXPC-3 [7] and in the series listed under Homo sapiens was “Dose-dependent effect” in each case. In [8], this molecule showed a pKi of 4.94. The molecule also came in with a logD in series [5] of 4.93.

The values above are taken from ChEMBL document CHEMBL3259659, “Polyisoprenylated methylated protein methyl esterase: a putative biomarker and therapeutic target for pancreatic cancer” (Eur J Med Chem, 2014).
